Reference: paper PMC5629310 (Journal of Arthropod-Borne Diseases, 2017)
Read-outs that look alike come from different tables or passages of the source.

What was measured:
[1] = Toxicity against macrophages; assay type: cell-based, mouse; conditions: BALB/c, mouse, mouse peritoneal macrophages
Outline: (§1)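 BALB/c peritoneal macrophages, collected by PBS lavage, were kept in RPMI 1640 with 10% heat-inactivated FBS, 2mM glutamine and penicillin/streptomycin. Cells were seeded at 2×10^5/well and allowed to adhere. Medium was replaced with a graded series of test compound for 24 h at 37 °C, 5% CO2, with a DMSO negative control. Viability was read by MTT. Two independent experiments were run in triplicate, and CC50 was taken by linear regression.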

[2] = test system: mouse peritoneal macrophages; experiment: Toxicity against macrophages; assay type: cell-based; conditions: CC50 macrophages / IC50 promastigotes
Outline: as §1

[3] = test system: Leishmania major promastigotes (vaccine strain MRHO/IR/75/ER); experiment: Antileishmanial activity against Leishmania major promastigotes; assay type: cell-based; conditions: for IC50: Leishmania major, 24 h, read-out: Anti-promastigote activity IC50
[4] = test system: amastigote form of L. major in murine peritoneal macrophages; conditions: previous compounds 1a-b; result in words; ref Tahghighi et al. 2013; cited from earlier work
[5] = test system: mouse peritoneal macrophages; conditions: read-out: Cytotoxicity CC50, previous compounds 1a-b, ref Tahghighi et al. 2013; cited from earlier work
[6] = test system: Leishmania major promastigotes (vaccine strain MRHO/IR/75/ER); conditions: read-out: Anti-promastigote activity IC50; L. major promastigotes; previous compounds 1a-b; ref Tahghighi et al. 2013; cited from earlier work

| Structure (SMILES) | CC50 at 24 h [1] [µM] | SI (selectivity index CC50/IC50) [2] | IC50 [3] [µM] | Number of intracellular amastigotes per macrophage, percentage of macrophage infectivity and infectivity index compared with control group [4] | fold more potent than 5-nitrofuran counterpart 1a ([3]; promastigote IC50, 1b versus 1a) [fold] | CC50 [5] [µM] | IC50 [6] [µM] |
| --- | --- | --- | --- | --- | --- | --- | --- |
| O=[N+]([O-])c1ccc(-c2nnc(N3CCC(O)CC3)s2)o1 [Compound 5a, 1-(5-(5-nitrofuran-2-yl)-1,3,4-thiadiazol-2-yl)piperidin-4-ol] | 78.5 | 1.14 | 68.9 ± 0.107 |  |  |  |  |
| O=[N+]([O-])c1ccc(-c2nnc(N3CCC(O)CC3)s2)s1 [Compound 5b, 1-(5-(5-nitrothiophen-2-yl)-1,3,4-thiadiazol-2-yl)piperidin-4-ol] | 63.6 | 2.35 | 27 ± 0.12 |  |  |  |  |
| OC(Cn1cncn1)(Cn1cncn1)c1ccc(F)cc1F [Fluconazole, reference compound] |  |  | 941.1 ± 4.98 |  |  |  |  |
| O=[N+]([O-])c1ccc(-c2nnc(NCCCO)s2)s1 [Compound 1b, 3-(5-(5-nitrothiophen-2-yl)-1,3,4-thiadiazol-2-ylamino) propan-1-ol] |  |  |  | decreased | 6 | 42.2 | 3 ± 0.41 |
| O=[N+]([O-])c1ccc(-c2nnc(NCCCO)s2)o1 [Compound 1a, 3-(5-(5-nitrofuran-2-yl)-1,3,4-thiadiazol-2-ylamino) propan-1-ol] |  |  |  | decreased |  | 62.3 | 18 ± 0.2 |
